Results reported in ChEMBL document CHEMBL1158492, “Triazole inhibitors of Cryptosporidium parvum inosine 5'-monophosphate dehydrogenase” (J Med Chem, 2009).
pEC50, pIC50: −log10 of the molar value.

Experiments:
[1] = biological target: T1, Inosine-5'-monophosphate dehydrogenase 2 (Homo sapiens, UniProt P12268); assay: Inhibition of human recombinant IMPDH2 expressed in Escherichia coli guaB assessed as NADH production at 5 uM by fluorescence assay
[2] = biological target: T2, Inosine-5'-monophosphate dehydrogenase (Cryptosporidium parvum, UniProt Q8T6T2); assay: Inhibition of Cryptosporidium parvum recombinant IMPDH expressed in Escherichia coli TX685 assessed as NADH production by fluorescence assay in absence of 0.05% fatty acid free bovine serum albumin
T2 sequence (Q8T6T2 whole entry): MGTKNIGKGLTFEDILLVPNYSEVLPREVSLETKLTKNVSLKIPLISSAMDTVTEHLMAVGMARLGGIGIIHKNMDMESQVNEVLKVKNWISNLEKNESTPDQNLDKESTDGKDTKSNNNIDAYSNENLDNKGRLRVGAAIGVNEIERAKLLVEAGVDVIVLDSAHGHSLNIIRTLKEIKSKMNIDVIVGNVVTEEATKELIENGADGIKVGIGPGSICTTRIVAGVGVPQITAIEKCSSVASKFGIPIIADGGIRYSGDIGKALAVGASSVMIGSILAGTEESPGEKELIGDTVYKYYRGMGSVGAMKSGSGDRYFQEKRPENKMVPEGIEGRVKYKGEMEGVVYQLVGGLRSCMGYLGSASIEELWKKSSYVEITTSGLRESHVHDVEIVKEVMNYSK
How it was run: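 Enzyme (10 nM) pre-incubated with inhibitor 5 min at room temperature before adding substrates (150 μM IMP, 300 μM NAD). Inhibitor range 25 pM–5 μM. NADH read by fluorescence. Initial velocities averaged over quadruplicates. IC50 from vi/vo, mean ± SD of three independent determinations.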

[3] = biological target: T2, Inosine-5'-monophosphate dehydrogenase; assay: Inhibition of Cryptosporidium parvum recombinant IMPDH expressed in Escherichia coli TX685 assessed as NADH production by fluorescence assay in presence of 0.05% fatty acid free bovine serum albumin
How it was run: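 Same IMP→XMP fluorescence (NADH) assay, with 0.05% fatty acid free BSA added. Conditions: 10 nM enzyme, 5 min room-temperature pre-incubation with inhibitor, then 150 μM IMP and 300 μM NAD. IC50 from three independent experiments, mean ± SD.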

[4] = biological target: T2, Inosine-5'-monophosphate dehydrogenase; assay: Inhibition of Cryptosporidium parvum recombinant IMPDH expressed in Escherichia coli guaB assessed as NADH production by fluorescence assay
How it was run: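 E. coli-expressed CpIMPDH at 10 nM, preincubated with inhibitor (25 pM - 5 μM) for 5 min at room temperature before adding 150 μM IMP and 300 μM NAD. NADH read by fluorescence from initial velocities, in quadruplicate. IC50 ± SD from three independent runs, some also with 0.05% fatty-acid-free BSA.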

[5] = biological target: T1, Inosine-5'-monophosphate dehydrogenase 2; assay: Inhibition of human recombinant IMPDH2 expressed in Escherichia coli guaB assessed as NADH production by fluorescence assay
[6] = biological target: T3, Inosine-5'-monophosphate dehydrogenase (Cryptosporidium parvum) (UniProt Q8T6T2); assay: Ratio of campaign IC50 to compound IC50 for Cryptosporidium parvum recombinant IMPDH expressed in Escherichia coli TX685 in absence of 0.05% fatty acid free bovine serum albumin
T3 sequence (whole entry): T2 sequence (Q8T6T2 whole entry)

Ratio IC50 [6]	Compound	inhibition [1] [%]	pIC50 [2]	pIC50 [3]	pEC50 [4]	pIC50 [5]
–	CC(Oc1ccnc2ccccc12)C(=O)Nc1ccc(Cl)cc1 (configuration not stated)	< 10	6.18	6.07	–	–
–	CC(Oc1cccc2ccccc12)c1cn(-c2ccc(Cl)cc2)nn1 (configuration not stated)	< 10	6.89	6.11	–	–
–	CC(Oc1cccc2ccccc12)c1cn(-c2ccccc2Cl)nn1 (configuration not stated)	< 10	< 5.30	–	–	–
–	CC(C)C(Oc1cccc2ccccc12)C(=O)Nc1ccc(Cl)cc1 (configuration not stated)	< 10	6.15	6.08	–	–
–	C[C@H](Oc1ccnc2ccccc12)c1cn(-c2ccc(Cl)c(Cl)c2)nn1	< 10	6.89	6.06	–	–
–	C[C@H](Oc1ccnc2ccccc12)c1cn(-c2ccc(C#N)c(Cl)c2)nn1	< 10	6.22	5.64	–	–
–	CC(Oc1cc[n+]([O-])c2ccccc12)c1cn(-c2ccc(Cl)cc2)nn1 (configuration not stated)	< 10	7.54	7.30	–	–
–	CC(Oc1cccc2c1ccc[n+]2[O-])c1cn(-c2ccc(Cl)cc2)nn1 (configuration not stated)	< 10	7.36	7.23	–	–
–	C[C@@H](Oc1cccc2c1ccc[n+]2[O-])c1cn(-c2ccc(Cl)cc2)nn1	< 10	7.62	7.28	–	–
–	C[C@@H](Oc1ccnc2ccccc12)c1cn(-c2ccc(C#N)c(Cl)c2)nn1	< 10	7.51	5.96	–	–
–	O=C(Nc1ccc(Cl)cc1)C(Oc1cccc2ccccc12)C1CC1 (configuration not stated)	< 10	< 5.30	–	–	–
–	CC(Oc1ccc(Cl)c2ccccc12)c1cn(-c2ccc(Cl)cc2)nn1 (configuration not stated)	< 10	7.06	5.41	–	–
–	CC(Oc1cc[n+]([O-])c2ccccc12)c1cn(-c2ccc(Cl)c(Cl)c2)nn1 (configuration not stated)	< 10	7.74	7.38	–	–
–	C[C@@H](Oc1cc[n+]([O-])c2ccccc12)c1cn(-c2ccc(Cl)cc2)nn1	< 10	7.89	7.30	–	–
–	CC(Oc1ccnc2ccccc12)c1cn(-c2ccc(Cl)cc2)nn1 (configuration not stated)	< 10	7.62	6.64	–	–
–	C[C@@H](Oc1cccc2ncccc12)c1cn(-c2ccc(Cl)cc2)nn1	< 10	8.05	7.52	–	–
–	CC(Oc1ccnc2ccccc12)c1cn(-c2ccc(C#N)c(Cl)c2)nn1 (configuration not stated)	< 10	7.40	5.85	–	–
–	CC(Oc1ccccc1)C(=O)Nc1ccc(Cl)cc1 (configuration not stated)	–	5.48	–	5.48	< 4.30
–	CC(C)C(Oc1cccc2ccccc12)c1cn(-c2ccc(Cl)cc2)nn1 (configuration not stated)	< 10	< 5.30	–	–	–
–	CC(Oc1ccnc2ccccc12)c1cn(-c2ccc(C#N)cc2)nn1 (configuration not stated)	< 10	6.85	6.47	–	–
–	CC(Oc1ccnc2ccccc12)c1cn(-c2ccc(Cl)c(Cl)c2)nn1 (configuration not stated)	< 10	7.70	6.15	–	–
–	C[C@@H](Oc1ccnc2ccccc12)c1cn(-c2ccc(Cl)c(Cl)c2)nn1	< 10	8.05	6.19	–	–
–	Clc1ccc(-n2cc(COc3ccnc4ccccc34)nn2)cc1	< 10	6.36	6.32	–	–
–	O=C(Nc1ccc(Cl)cc1)C(Oc1cccc2ccccc12)c1ccccc1 (configuration not stated)	< 10	< 5.30	–	–	–
3	CC(Oc1cccc2ccccc12)C(=O)Nc1ccc(Cl)cc1 (configuration not stated)	< 10	5.97	5.79	–	–
